Test results as given in ChEMBL document CHEMBL1926623, “Modification of olivomycin A at the side chain of the aglycon yields the derivative with perspective antitumor characteristics” (Bioorg Med Chem, 2011).

What was measured:
[1] = test system: HCT-116; assay: Antiproliferative activity against human HCT116 cells after 72 hrs by MTT assay; type: functional, cell-based
Outline: (§1)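 Cells from ATCC grown in DMEM or RPMI-1640 with 5% FCS, 2 mM L-glutamine, and penicillin/streptomycin at 37 °C, 5% CO2. 5 × 10³ log-phase cells per well were exposed to serial dilutions (from 10 mM DMSO stocks; 0.1% DMSO vehicle control), each dose in duplicate, for 72 h. MTT was added for 2 h and absorbance read at 540 nm. IC50 is the 50% viability inhibition versus vehicle. Mean ± SD of 4–5 independent experiments.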

[2] = test system: K562; assay: Antiproliferative activity against human K562 cells after 72 hrs by MTT assay; type: functional, cell-based; outline: as §1
[3] = test system: P388; assay: Antitumor activity against mouse P388 cells xenografted in B6D2F1 mouse assessed as increase in lifespan at 2 mg/kg, ip administered daily for 5 days relative to untreated control; type: functional; details: route intraperitoneal
Outline: (§2)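 Each group of 10 B6D2F1 mice received 10^6 P388 lymphoma cells ip on day 0. Drug was dissolved in 0.1% DMSO, diluted with saline and given once daily for 5 days; controls were untreated. ILS (%) = (Dt−Dc)/Dc × 100, where Dt and Dc are mean survival times in days for treated and control groups.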

[4] = test system: P388; assay: Antitumor activity against mouse P388 cells xenografted in B6D2F1 mouse assessed as increase in lifespan at 1 mg/kg, ip administered daily for 5 days relative to untreated control; type: functional; details: route intraperitoneal; outline: as §2
[5] = Toxicity in mouse P388 cells xenografted B6D2F1 mouse assessed as mortality at 4 mg/kg, ip administered daily for 5 days; type: organism-based; set-up: dose 4 mg/kg, route intraperitoneal; details: in vivo, read-out: Activity
Outline: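 B6D2F1 mice, 10 per group, were inoculated ip with 10^6 P388 cells on day 0. Drug in 0.1% DMSO, diluted in saline, was given daily for 5 days. Physical condition, body weight, behaviour, nutrition and hair cover were monitored daily. Mortality was scored as drug-related toxicity deaths.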

[6] = test system: B16; assay: Antitumor activity against mouse B16 cells xenografted in B6D2F1 mouse assessed as tumor growth inhibition at 2 mg/kg, iv administered on days 1,4,7,10 and 13 measured 28 days post tumor challenge; type: functional; details: B16, 672 h, read-out: GI
Outline: (§3)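 B6D2F1 mice, 10 per group, received 10⁶ B16 melanoma cells s.c. into the right flank on day 0. Compound diluted in saline was given iv on days 1, 4, 7, 10, 13 (5 injections) or days 1–22 every third day (8 injections). Controls were left untreated, and mice were sacrificed by day 28. ITG% = (Mc−Mt)/Mc × 100, using calculated tumor weight (a×b×c)/2.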

[7] = test system: B16; assay: Antitumor activity against mouse B16 cells xenografted in B6D2F1 mouse assessed as tumor growth inhibition at 2 mg/kg, iv administered on days 1,4,7,10,13,16,19 and 22 measured 28 days post tumor challenge; type: functional; details: B16, 672 h, read-out: GI; outline: as §3
[8] = test system: Nucleic Acid; assay: Binding affinity to Salmon sperm DNA assessed as increase in fluorescence at 1.34 uM by spectrophotometry; type: nucleic-acid assay; details: Salmonidae
[9] = test system: Nucleic Acid; assay: Binding affinity to Salmon sperm DNA at 1.34 uM by Scatchard plot analysis; type: nucleic-acid assay; details: Salmonidae
[10] = test system: Nucleic Acid; assay: Binding affinity to Salmon sperm DNA assessed as increase in fluorescence at 1.34 uM by spectrophotometry; details: Salmonidae

| Compound | IC50 [1] | IC50 [2] | further results |
| --- | --- | --- | --- |
| CO[C@H]1[C@H](O)C[C@@H](O[C@@H]2C[C@H](Oc3cc(O)c4c(O)c5c(cc4c3)C[C@@H]([C@H](OC)C(=O)NCCN(C)C)[C@H](O[C@H]3C[C@H](O[C@H]4C[C@H](O[C@H]6C[C@@](C)(O)[C@@H](OC(=O)C(C)C)[C@H](C)O6)[C@H](O)[C@@H](C)O4)[C@H](O)[C@@H](C)O3)C5=O)O[C@H](C)[C@H]2OC(C)=O)O[C@@H]1C | 20 nM | 47 nM |  |
| CO[C@H]1[C@H](O)C[C@@H](O[C@@H]2C[C@H](Oc3cc(O)c4c(O)c5c(cc4c3)C[C@@H]([C@H](OC)C(=O)NCc3ccc(F)cc3)[C@H](O[C@H]3C[C@H](O[C@H]4C[C@H](O[C@H]6C[C@@](C)(O)[C@@H](OC(=O)C(C)C)[C@H](C)O6)[C@H](O)[C@@H](C)O4)[C@H](O)[C@@H](C)O3)C5=O)O[C@H](C)[C@H]2OC(C)=O)O[C@@H]1C | 278 nM | 148 nM |  |
| CO[C@H]1[C@H](O)C[C@@H](O[C@@H]2C[C@H](Oc3cc(O)c4c(O)c5c(cc4c3)C[C@@H]([C@H](OC)C(=O)NCCCO)[C@H](O[C@H]3C[C@H](O[C@H]4C[C@H](O[C@H]6C[C@@](C)(O)[C@@H](OC(=O)C(C)C)[C@H](C)O6)[C@H](O)[C@@H](C)O4)[C@H](O)[C@@H](C)O3)C5=O)O[C@H](C)[C@H]2OC(C)=O)O[C@@H]1C | 156 nM |  |  |
| CO[C@H]1[C@H](O)C[C@@H](O[C@@H]2C[C@H](Oc3cc(O)c4c(O)c5c(cc4c3)C[C@@H]([C@H](OC)C(=O)NC3C4CC6CC(C4)CC3C6)[C@H](O[C@H]3C[C@H](O[C@H]4C[C@H](O[C@H]6C[C@@](C)(O)[C@@H](OC(=O)C(C)C)[C@H](C)O6)[C@H](O)[C@@H](C)O4)[C@H](O)[C@@H](C)O3)C5=O)O[C@H](C)[C@H]2OC(C)=O)O[C@@H]1C (some centres undefined) | 180 nM |  |  |
| CO[C@H]1[C@H](O)C[C@@H](O[C@@H]2C[C@H](Oc3cc(O)c4c(O)c5c(cc4c3)C[C@@H]([C@H](OC)C(=O)N[C@@H]3[C@@H](O)[C@@H](O)[C@@H](CO)O[C@H]3O)[C@H](O[C@H]3C[C@H](O[C@H]4C[C@H](O[C@H]6C[C@@](C)(O)[C@@H](OC(=O)C(C)C)[C@H](C)O6)[C@H](O)[C@@H](C)O4)[C@H](O)[C@@H](C)O3)C5=O)O[C@H](C)[C@H]2OC(C)=O)O[C@@H]1C | > 12500 nM | 2390 nM |  |
| CO[C@H]1[C@H](O)C[C@@H](O[C@@H]2C[C@H](Oc3cc(O)c4c(O)c5c(cc4c3)C[C@@H]([C@H](OC)C(=O)[C@@H](O)[C@@H](C)O)[C@H](O[C@H]3C[C@H](O[C@H]4C[C@H](O[C@H]6C[C@@](C)(O)[C@@H](OC(=O)C(C)C)[C@H](C)O6)[C@H](O)[C@@H](C)O4)[C@H](O)[C@@H](C)O3)C5=O)O[C@H](C)[C@H]2OC(C)=O)O[C@@H]1C [OLIVOMYCIN A] | 20 nM | 50 nM | Activity [3]: 35%; Activity [4]: 24%; mortality at 120 h [5]: 87%; inhibition in vivo at 2 mg/kg [6]: 48%; inhibition in vivo at 2 mg/kg [7]: 45% |
| CO[C@H]1[C@H](O)C[C@@H](O[C@@H]2C[C@H](Oc3cc(O)c4c(O)c5c(cc4c3)C[C@@H]([C@H](OC)C(=O)O)[C@H](O[C@H]3C[C@H](O[C@H]4C[C@H](O[C@H]6C[C@@](C)(O)[C@@H](OC(=O)C(C)C)[C@H](C)O6)[C@H](O)[C@@H](C)O4)[C@H](O)[C@@H](C)O3)C5=O)O[C@H](C)[C@H]2OC(C)=O)O[C@@H]1C [OLIVOMYCIN SA] | 2000 nM | 2200 nM | Activity [8]: Dose-dependent effect; K [9]: 2.1 ×10⁴ /M; Activity [10]: Dose-dependent effect |

Now from value to molecule, other results behind:

| IC50 [1] | IC50 [2] | Compound | further results |
| --- | --- | --- | --- |
| 120 nM |  | CNC(=O)[C@@H](OC)[C@@H]1Cc2cc3cc(O[C@H]4C[C@@H](O[C@@H]5C[C@@H](O)[C@H](OC)[C@@H](C)O5)[C@H](OC(C)=O)[C@@H](C)O4)cc(O)c3c(O)c2C(=O)[C@H]1O[C@H]1C[C@H](O[C@H]2C[C@H](O[C@H]3C[C@@](C)(O)[C@@H](OC(=O)C(C)C)[C@H](C)O3)[C@H](O)[C@@H](C)O2)[C@H](O)[C@@H](C)O1 |  |
| 100 nM |  | CO[C@H]1[C@H](O)C[C@@H](O[C@@H]2C[C@H](Oc3cc(O)c4c(O)c5c(cc4c3)C[C@@H]([C@H](OC)C(N)=O)[C@H](O[C@H]3C[C@H](O[C@H]4C[C@H](O[C@H]6C[C@@](C)(O)[C@@H](OC(=O)C(C)C)[C@H](C)O6)[C@H](O)[C@@H](C)O4)[C@H](O)[C@@H](C)O3)C5=O)O[C@H](C)[C@H]2OC(C)=O)O[C@@H]1C |  |
| 20 nM | 63 nM | COC(=O)[C@H](C)NC(=O)[C@@H](OC)[C@@H]1Cc2cc3cc(O[C@H]4C[C@@H](O[C@@H]5C[C@@H](O)[C@H](OC)[C@@H](C)O5)[C@H](OC(C)=O)[C@@H](C)O4)cc(O)c3c(O)c2C(=O)[C@H]1O[C@H]1C[C@H](O[C@H]2C[C@H](O[C@H]3C[C@@](C)(O)[C@@H](OC(=O)C(C)C)[C@H](C)O3)[C@H](O)[C@@H](C)O2)[C@H](O)[C@@H](C)O1 |  |
